# Sampled rows, rich in hits. Any-hit rate of the full collection: about 2.7%.
# DENV2 CPE – protects cells from dengue virus 2 cytopathic effect; AID 651640; CPE inhibition, % at 9.99 µM; 350,000 compounds, 1.7% hits; DENV2-infected cells, cytopathic effect rescue, plate reader; in the data active = CPE inhibition above about 20%, passing the limit was not always enough; inconclusive = no clear call, values can overlap the other calls; tested in BHK-21 cells;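 note: 0% = median of neutral control wells and 100% = median of positive control wells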
# CaV13 FRET inh – Primary screen for inhibitors of IQ motif and Ca2+-dependent inactivation inhibitor domain binding in CACNA1D, Förster resonance energy transfer in living cells, … | inhibition, % at 12.3 µM | AID 743397 | 340,000 compounds, 0.098% hits | HEK cells, CFP/YFP FRET ICDI-IQ, plate reader, 10 min; percent FRET-ratio fall versus neutral wells;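 active = mean replicate inhibition of at least 30% and at least 1% of replicates passing that level; inconclusive = only one of the two criteria is met; inactive = neither criterion is met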;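 note: 0% = median of the neutral control wells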
# S100A4 inh HTS – S100A4-myosin IIA interaction inhibition | P26447 | inhibition, % at 10.7 µM | 360,000 compounds, 0.14% hits | S100A4/TAMRA-MyoIIA peptide fluorescence polarization;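 active = mean inhibition of at least 70% across replicates, with every replicate also reaching that level; inconclusive = mean inhibition reaches 70% but some replicates fall short; inactive = mean inhibition below 70%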
# Target sequence (P26447 whole entry, looked up): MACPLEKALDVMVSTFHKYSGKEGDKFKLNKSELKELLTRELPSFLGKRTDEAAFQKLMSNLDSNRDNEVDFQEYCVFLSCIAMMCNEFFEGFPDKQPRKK
#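 Test system: S100A4 monomer protein. Medium: HEPES buffer with Ca2+, pH 7.2. Reagent: fluorescent myosin IIA peptide, 5 nM. Compound dosing: single-point compound testing. Timing: 5 min between mix addition and reading. Benchmarks: DMSO neutral and TFP positive wells.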
# SIRT5 inh – sirtuin-5 (human) deacylase inhibition; Purified SirT5, succinyl-peptide AMC, trypsin-coupled fluorescence; inhibition, % at 15 µM; Q9NXA8; 330,000 compounds, 1.1% hits; in the data active = inhibition above about 15%; inconclusive = no clear call, values can overlap the other calls
# MLL AF4-AF9 inh – MLL-AF4/AF9 protein interaction inhibition; P42568; inhibition, % at 10 µM; AlphaScreen, biotin-AF4 peptide binding to FLAG-AF9; 350,000 compounds, 0.47% hits;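 active = every replicate reaching a set inhibition limit, whatever the replicate mean, cut at about 25% in these data; inconclusive = mean inhibition reaches that limit but some replicates miss it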;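 note: 0% = plate neutral control median and 100% = total signal loss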
# Target sequence (P42568 whole entry, looked up): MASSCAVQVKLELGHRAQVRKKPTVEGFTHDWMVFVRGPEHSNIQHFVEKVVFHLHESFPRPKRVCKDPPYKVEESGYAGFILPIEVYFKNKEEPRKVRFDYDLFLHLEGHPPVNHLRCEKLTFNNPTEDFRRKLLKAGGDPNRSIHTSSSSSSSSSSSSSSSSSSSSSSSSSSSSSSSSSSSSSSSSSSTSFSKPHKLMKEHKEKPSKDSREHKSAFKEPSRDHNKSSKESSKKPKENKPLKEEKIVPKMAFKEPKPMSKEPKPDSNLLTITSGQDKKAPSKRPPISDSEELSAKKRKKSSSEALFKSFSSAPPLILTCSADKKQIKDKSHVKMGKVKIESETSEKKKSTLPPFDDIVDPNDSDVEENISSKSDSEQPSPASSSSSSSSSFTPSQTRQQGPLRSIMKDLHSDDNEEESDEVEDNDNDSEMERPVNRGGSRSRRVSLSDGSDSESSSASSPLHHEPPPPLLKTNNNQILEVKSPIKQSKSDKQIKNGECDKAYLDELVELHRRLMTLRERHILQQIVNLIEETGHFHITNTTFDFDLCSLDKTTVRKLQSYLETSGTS
# * = called active by the depositor; u = inconclusive; x = no result given.
SMILES,DENV2 CPE,CaV13 FRET inh,S100A4 inh HTS,SIRT5 inh,MLL AF4-AF9 inh
CN(C)CC#Cc1ccc([C@@H]2[C@H]3CN(C(=O)Cc4ccccn4)CCCCN3[C@H]2CO)cc1,30.2*,x,19.9,0.7,3.2
O=C(Cc1ccccn1)N1CCCCN2[C@@H](CO)[C@@H](c3ccc(Br)cc3)[C@@H]2C1,32.9*,x,0.8,-0.4,2.5
COc1ccc(F)cc1C(=O)C1CCCN(Cc2cnc(C)s2)C1 (centres undefined),-9.5,-2.7,1.1,-0.9,1.5
CCOC(=O)c1ccc(N=Cc2c(O)n(-c3ccccc3F)c(=S)[nH]c2=O)cc1,-2.6,-4.1,121.9*,-1.4,-4.8
C[C@H]1CN([C@@H](C)CO)C(=O)c2c(c3ccccc3n2C)-c2ccccc2CO[C@H]1CN(C)C(=O)Oc1ccccc1,81.2*,x,0.1,5.0,-0.7
CN1C[C@H](O)[C@H]2C[C@@H]1c1ccccc1O2,-7.0,-16.0,-4.0,0.9,x
O=C(Nc1ccc(C(F)(F)F)cc1)OC1CN2CCC1CC2 (centres undefined),38.6*,-2.5,-3.8,-3.3,2.5
COC(=O)[C@H]1[C@H](CO)[C@H]2Cn3c(ccc(/C=C/c4ccccc4)c3=O)[C@@H]1N2C(=O)C1CC1,-11.1,x,-0.5,-113.7,-8.6
O=[N+]([O-])c1ccc(Nc2ccccc2)cc1,-3.9,-4.3,5.9,6.1,7.2
O=c1ccc2cc(OC3O[C@H](CO)[C@@H](O)[C@H](O)[C@H]3O)c(O)cc2o1 (some centres undefined),7.7,1.7,-1.2,-110.5,-6.8
COc1ccc2c3c1OC1C(O)C=CC4[C@@H](C2)N(C)CC[C@]314 (some centres undefined),-21.8,x,-3.5,x,x
COc1ccc(-n2c(-c3ccccc3F)nc3ccccc3c2=O)cc1,u,-9.3,1.1,-1.4,0.8
Cc1ccc(C(=O)N[C@@H](C)CN2C3=NC[C@@H](Cc4ccccc4)N3C[C@H]2Cc2ccc(O)cc2)cc1Br,3.0,-5.3,1.8,3.5,27.3*
Cc1ccc(N)cc1N,66.0*,x,-2.2,x,x
O=C(NCCN1CCC2(CC1)C(=O)NCN2c1ccccc1)c1ccc2ccccc2c1,-0.5,-10.3,-4.7,x,10.8
O=C(NCCN1CCC2(CC1)C(=O)NCN2c1ccccc1)c1cccs1,-4.8,-11.5,23.1,x,1.4
CC(=O)C1=C(C)OC2=C(C(=O)CCC2)[C@@]12C(=O)N(C)c1ccccc12,-0.4,-3.8,-3.2,x,-1.4
Cc1[nH]c2c(C(F)(F)F)cccc2c1CCN,x,-2.8,x,x,x
COC(=O)[C@H]1[C@H](CO)[C@H]2Cn3c(ccc(-c4ccc(F)cc4)c3=O)[C@@H]1N2C(C)=O,5.2,x,-9.8,-14.3,-2.1
COC(=O)[C@H]1[C@H](CO)[C@H]2Cn3c(ccc(-c4ccccc4)c3=O)[C@@H]1N2CC1CCCCC1,-1.9,x,1.0,-2.7,2.1
COc1ccc(CC(=O)N(CCN(C)C)CC2CCCN(Cc3ccccc3F)C2)cc1 (centres undefined),26.6*,-4.5,-14.7,0.7,8.8
COc1ccc(-c2ccc3c(c2)CN(C(=O)NC2CCCCC2)Cc2cnnn2-3)cc1,24.3*,-10.5,-3.6,-1.1,-2.3
COc1ccc(-n2c(-c3ccccc3Br)nc3ccccc3c2=O)cc1,-8.2,-13.2,7.6,35.0*,-0.2
C[C@@H]1CC2C3CC=C4C[C@@H](O)CC[C@]4(C)C3CC[C@]2(C)[C@H]1O (some centres undefined),3.8,-9.2,-1.5,-4.3,-2.9
O=C(Cc1ccccn1)N1CCCCN2[C@H](CO)[C@H](c3ccc(-c4ccccc4)cc3)[C@@H]2C1,18.2,x,9.1,-2.2,-2.3
SMILES,DENV2 CPE,CaV13 FRET inh,S100A4 inh HTS,SIRT5 inh,MLL AF4-AF9 inh
COC(=O)[C@@H]1[C@@H](CO)[C@@H]2Cn3c(ccc(-c4cccc(OC)c4)c3=O)[C@H]1N2CC1CC1,-0.6,x,9.5,-4.4,1.2
COC(=O)[C@H]1N[C@H]2c3ccc(C4=CCCC4)c(=O)n3C[C@H]2[C@@H]1CO,127.7*,x,-15.8,-6.2,-5.2
O=C(CN1CCCC1)Nc1ccc(Cl)cc1C(=O)c1ccccc1,7.5,2.0,-8.8,15.1*,3.4
O=c1[nH]c(=O)n(Cc2ccco2)c(O)c1/C=N/N1CCCCCC1,-3.8,-4.8,-4.1,-0.3,3.8
C=CCN1CC[C@]23c4c5ccc(O)c4OC2C(O)C=CC3[C@H]1C5 (some centres undefined),130.9*,x,2.9,x,x
O=C(Nc1cccc(C(F)(F)F)c1)OC1CN2CCC1CC2 (centres undefined),5.7,-4.0,1.5,-1.3,-0.4
Cc1cccc(N=Nc2ccc(N(C)C)cc2)c1,1.6,-6.7,-3.6,1.6,26.6*
COc1ccccc1CN1[C@H](CO)[C@@H](c2ccccc2)C12CN(C(=O)Cc1ccccc1)C2,0.9,x,3.7,-4.5,1.5
CN(C)c1ccccc1,13.0,-6.8,-6.3,-2.6,-2.5
COC(=O)[C@@H]1[C@@H](CO)[C@@H]2Cn3c(ccc(-c4ccccc4)c3=O)[C@H]1N2CC1CCOCC1,-11.4,x,4.5,-2.3,-0.1
CC(=NCc1cccnc1)c1c(O)n(-c2ccccc2C)c(=O)[nH]c1=O,-3.1,-8.6,-2.1,27.2*,-5.8
O=c1[nH]c2ccccc2n1C1CCN(C(c2cccc3ccccc23)c2nnnn2-c2ccc3c(c2)OCCO3)CC1 (centres undefined),24.5*,-4.8,-2.6,-2.2,4.2
Cc1ccc(N2Cc3ccccc3C2=N)cc1[N+](=O)[O-],x,-4.1,7.8,25.5*,2.6
COC(=O)[C@H]1[C@H](CO)[C@H]2Cn3c(cccc3=O)[C@@H]1N2CCc1ccccc1,0.7,x,-6.3,-4.4,-0.8
COc1ccc(F)cc1C(=O)C1CCCN(Cc2ccc(O)cc2)C1 (centres undefined),0.3,-2.2,-10.3,17.4*,-0.1
CC1CN1c1cc2c(c3c1ccn3C)C1CCC2C1 (centres undefined),u,-4.0,-7.1,0.8,39.6*
COC(=O)[C@@H]1[C@@H](CO)[C@@H]2Cn3c(ccc(-c4ccccc4F)c3=O)[C@H]1N2C(=O)C1CCC1,1.9,x,13.0,-9.8,0.6
CCOc1ccc(N2C(=O)NC(=O)/C(=C\c3ccc(N4CCCCC4)o3)C2=O)cc1,x,-5.0,x,x,x
Cc1cc(N2CCNC[C@H]2C)ccc1N1CC[C@H](O)C1,-0.2,-9.8,-8.4,0.6,x
COc1ccc(CC2C(=O)NC(C)C(=O)N(C)C3C(=O)N(C)C(Cc4ccc(O)c(c4)Oc4ccc(cc4)C3O)C(=O)NC(C)C(=O)NC(C)C(=O)N2C)cc1 (centres undefined),106.7*,-5.9,0.2,x,-1.6
C[C@]12CC[C@@H](O)CC1=CCC1C2CC[C@@]2(C)C1C[C@@H](F)[C@H]2O (some centres undefined),32.7*,-8.1,5.1,x,6.5
O=C1CC(=O)N(Cc2ccccc2)C(=S)N1,23.4*,-3.2,-4.9,7.4,0.0
COc1ccc(OC)c(CC(=O)N(C)C2CCCN(Cc3ccccc3F)C2)c1 (centres undefined),-0.8,-4.6,-1.3,-0.2,-0.2
